Experimental data: ChEMBL document CHEMBL4406834, “Phenylthiazoles with nitrogenous side chain: An approach to overcome molecular obesity” (Eur J Med Chem, 2019)
≈ marks a conversion by molar mass, not a printed value.

Experiments:
Staphylococcus aureus = assay: Antibacterial activity against methicillin-resistant Staphylococcus aureus NRS384 USA300 after 18 to 20 hrs by broth microdilution assay; assay type: functional
Outline: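 Broth microdilution per CLSI. Strains grown aerobically overnight on tryptone soy agar at 37 °C, adjusted to 0.5 McFarland, then diluted in cation-adjusted Mueller-Hinton broth to about 5 × 10^5 CFU/mL. Compounds (10 mg/mL DMSO stocks) serially diluted. Incubated aerobically at 37 °C for 18-20 h. MIC is the lowest concentration with no visible growth.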

[1] = Aqueous solubility of the compound in phosphate buffered saline assessed as concentration that produces no precipitate measured as OD at 540 nm; assay type: physicochemical
Escherichia coli [2] = assay: Antibacterial activity against Escherichia coli BW25113; assay type: functional
Pseudomonas aeruginosa [3] = assay: Bactericidal activity against Pseudomonas aeruginosa ATCC 27853; assay type: functional
Escherichia coli [4] = assay: Bactericidal activity against TolC-deficient Escherichia coli JW55031; assay type: functional
Escherichia coli [5] = assay: Antibacterial activity against TolC-deficient Escherichia coli JW55031; assay type: functional
Klebsiella pneumoniae [6] = assay: Antibacterial activity against Klebsiella pneumoniae BAA-1706; assay type: functional
Escherichia coli [7] = assay: Antibacterial activity against Escherichia coli ATCC 25922; assay type: functional
Acinetobacter baumannii [8] = assay: Bactericidal activity against Acinetobacter baumannii ATCC 19606; assay type: functional; details: ATCC 19606 = CIP 70.34 = JCM 6841
Escherichia coli [9] = assay: Bactericidal activity against Escherichia coli BW25113; assay type: functional
Klebsiella pneumoniae [10] = assay: Bactericidal activity against Klebsiella pneumoniae BAA-1706; assay type: functional
Pseudomonas aeruginosa [11] = assay: Bactericidal activity against Pseudomonas aeruginosa ATCC 15442; assay type: functional
Escherichia coli [12] = assay: Bactericidal activity against Escherichia coli ATCC 25922; assay type: functional
Pseudomonas aeruginosa [13] = assay: Antibacterial activity against Pseudomonas aeruginosa ATCC 15442; assay type: functional
Acinetobacter baumannii [14] = assay: Antibacterial activity against Acinetobacter baumannii ATCC 19606; assay type: functional; details: ATCC 19606 = CIP 70.34 = JCM 6841
Pseudomonas aeruginosa [15] = assay: Antibacterial activity against Pseudomonas aeruginosa ATCC 27853; assay type: functional

C/C(=N\NC(=N)N)c1sc(-c2ccc(N3CCC(Br)CC3)cc2)nc1C
MIC (Staphylococcus aureus): 8 µg/mL (≈ 18.4 µM)

C/C(=N\NC(=N)N)c1sc(-c2ccc(N3CCOCC3)cc2)nc1C
MIC (Staphylococcus aureus): > 128 µg/mL

C/C(=N\NC(=N)N)c1sc(-c2ccc(N3CCC4CCCCC4C3)cc2)nc1C (configuration not stated)
MIC (Staphylococcus aureus): > 128 µg/mL

C/C(=N\NC(=N)N)c1sc(-c2ccc(N3CCC3)cc2)nc1C
MIC (Staphylococcus aureus): > 128 µg/mL

C/C(=N\NC(=N)N)c1sc(-c2ccc(N3CCCC3)cc2)nc1C
MIC (Staphylococcus aureus): 16 µg/mL (≈ 46.7 µM)

C/C(=N\NC(=N)N)c1sc(-c2ccc(C3CCCCC3)cc2)nc1C
solubility kinetic [1]: 2.7 µM (≈ 0.96 µg/mL)

GENTAMICIN
MIC (Escherichia coli [2]): < 0.5 µg/mL
MBC (Pseudomonas aeruginosa [3]): 4 µg/mL
MBC (Escherichia coli [4]): < 0.5 µg/mL
MIC (Escherichia coli [5]): < 0.5 µg/mL
MIC (Klebsiella pneumoniae [6]): 4 µg/mL
MIC (Escherichia coli [7]): 1 µg/mL
MBC (Acinetobacter baumannii [8]): 32 µg/mL
MBC (Escherichia coli [9]): < 0.5 µg/mL
MBC (Klebsiella pneumoniae [10]): 4 µg/mL
MBC (Pseudomonas aeruginosa [11]): 2 µg/mL
MBC (Escherichia coli [12]): 1 µg/mL
MIC (Pseudomonas aeruginosa [13]): 2 µg/mL
MIC (Acinetobacter baumannii [14]): 32 µg/mL
MIC (Pseudomonas aeruginosa [15]): 2 µg/mL

C/C(=N\NC(=N)N)c1sc(-c2ccc(N3CCC(C)CC3)cc2)nc1C
MIC (Staphylococcus aureus): 16 µg/mL (≈ 43.2 µM)

C/C(=N\NC(=N)N)c1sc(-c2ccc(N3CCSC3)cc2)nc1C
MIC (Staphylococcus aureus): > 128 µg/mL
